Molecules are shown by their SMILES. Active and inactive are the calls of the source. The rule behind the calls is not given here.

The source of these data is ChEMBL document CHEMBL4706490, “New activators of eIF2α Kinase Heme-Regulated Inhibitor (HRI) with improved biophysical properties” (Eur J Med Chem, 2020).

For experiment [1], the target named is Eukaryotic translation initiation factor 2 subunit 1 (Homo sapiens) (UniProt P05198). The experiment can be described thus: Activation of eIF2alpha (unknown origin) assessed as fold stimulation ATF-4 surrogate eIF2alpha phosphorylation at 1.25 uM cell based Dual luciferase reporter assay. The conditions noted are these: filed as activator. Summed up: (§1)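 Cells stably expressing firefly and renilla luciferase reporters were treated in 96-well plates at 10, 5, 2.5 and 1.25 µM and read with a dual glow luciferase kit. The firefly/renilla (F/R) ratio of each well was normalized to vehicle (DMSO) wells on the same plate, set at 1. Dose-response curves used triplicate points fitted to a logistic sigmoidal model.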

The target is the same in experiment [2]. The experiment can be described thus: Activation of eIF2alpha (unknown origin) assessed as fold stimulation ATF-4 surrogate eIF2alpha phosphorylation at 5 uM cell based Dual luciferase reporter assay. The conditions noted are these: filed as activator. Summed up:
as §1

Experiment [3] can be described thus: Antiproliferative activity against human CRL-2813 cells assessed as inhibition of cell growth measured after 5 days by SRB assay. The class given is functional, cell-based. In a few lines: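 CRL-2813 cells in 96-well plates were kept for 5 days with 0.5 to 20 µM compound, then fixed in cold 10% trichloroacetic acid and stained with sulforhodamine B; bound dye absorbance was read. Percent growth was calculated as 100×[(T−T0)/(C−T0)] using day 5 treated, control and time-zero readings. IC50 is the concentration giving 50% growth inhibition.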

In experiment [4] the target is Eukaryotic translation initiation factor 2 subunit 1 (Homo sapiens) (UniProt P05198). The experiment can be described thus: Activation of eIF2alpha in human CRL-2813 cells assessed as eIF2alpha phosphorylation at 5 uM measured after 2 hrs Western blot analysis. The class given is cell-based. In a few lines: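 Adherent human melanoma CRL-2813 cells were grown in serum-containing, antibiotic-free medium to 70% confluence and exposed to 5 µM compound or vehicle for 2 hours. Cells were lysed in M-PER on ice, and protein was quantified by BCA and boiled in Laemmli buffer. Lysates were run on SDS-PAGE and immunoblotted for phospho-Ser51 eIF2α, total eIF2α and β-actin.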

Experiment [5] shares this target. The experiment is described as follows: Activation of eIF2alpha in human CRL-2813 cells assessed as increase in CHOP expression at 5 uM measured after 8 hrs Western blot analysis. Type of experiment: cell-based. Summed up: (§2)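 CRL-2813 melanoma cells were grown in serum-containing, antibiotic-free medium to 70% confluence and treated with 5 µM compound for 8 hours. Lysates were made in M-PER on ice, protein was normalized by BCA, and samples were separated by SDS-PAGE. Blots were probed for CHOP, p27Kip1, cyclin D1 and β-actin.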

The target is the same in experiment [6]. The experiment can be described thus: Activation of eIF2alpha in human CRL-2813 cells assessed as decrease in cyclin D1 expression at 5 uM measured after 8 hrs Western blot analysis. Type of experiment: cell-based. In a few lines: as §2
The subject of another experiment is CRL-2813. The experiment is described as follows: Effect on p27Kip1 expression in human CRL-2813 cells at 5 uM measured after 8 hrs Western blot analysis. The class given is functional, cell-based. In a few lines: as §2
The next experiment has as its system MCF7. The experiment can be described thus: Antiproliferative activity against human MCF7 cells transfected with HRI siRNA at 0.27 to 10 uM after 3 days by SRB assay. The conditions noted are these: dose 0.27-10 µM, time 3.0 day.

Chain of Eukaryotic translation initiation factor 2 subunit 1 (Homo sapiens) (P05198 whole entry): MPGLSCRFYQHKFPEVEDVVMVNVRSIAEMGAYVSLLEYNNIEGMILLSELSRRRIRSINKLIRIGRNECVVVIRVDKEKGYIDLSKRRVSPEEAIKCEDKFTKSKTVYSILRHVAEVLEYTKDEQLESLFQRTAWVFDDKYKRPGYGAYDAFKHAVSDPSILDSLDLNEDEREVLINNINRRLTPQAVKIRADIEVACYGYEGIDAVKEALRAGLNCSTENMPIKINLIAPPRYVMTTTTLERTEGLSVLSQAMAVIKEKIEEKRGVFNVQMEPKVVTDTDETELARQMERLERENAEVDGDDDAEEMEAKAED

For the compound `O=C(Nc1cccc(C(F)(F)F)c1)NC1CC(Oc2ccc(C(F)(F)F)cc2)C1` (cis isomer) [listing 1 of 2 here], the fold change (FC) in experiment [1] is 1.2; in experiment [2], 6.2.

As to `N#Cc1cccc(NC(=O)N[C@H]2CC[C@H](Oc3ccc(C(F)(F)F)cc3)C2)c1`, the fold change (FC) in experiment [1] was found to be 0.8; in experiment [2], 1.6. Also, the concentration for half-maximal inhibition (IC50) in experiment [3] (Homo sapiens, CRL2813, 120 h) was 6500 nM.

Regarding `O=C(Nc1cccc(C(F)(F)F)c1)NC1CC(Oc2ccc(C(F)(F)F)cc2)C1` (trans isomer) [listing 1 of 2 here], the IC50 in experiment [3] (Homo sapiens, CRL2813, 120 h) was found to be 3400 nM.

For the compound `N#Cc1cc(NC(=O)NC2CCC(Oc3ccc(C(F)(F)F)cc3)CC2)ccc1F` (configuration not stated), the fold change (FC) in experiment [1] amounted to 3.7; in experiment [2], 6.1. Also, the IC50 in experiment [3] (Homo sapiens, CRL2813, 120 h) turned out to be 1400 nM.

For the compound `O=C(Nc1cccc(C(F)(F)F)c1)NC1CCC(Oc2ccc(C(F)(F)F)cc2)CC1` (configuration not stated), the fold change (FC) in experiment [1] came out at 3.6; in experiment [2], 9.2. In experiment [3] (Homo sapiens, CRL2813, 120 h), the IC50 came out at 900 nM.

For the compound `N#Cc1ccc(F)c(NC(=O)NC2CCC(Oc3ccc(C(F)(F)F)cc3)CC2)c1` (configuration not stated), the figures for the fold change (FC) in experiment [1] and in experiment [2] were 1 and 1.5, respectively. In experiment [3] (Homo sapiens, CRL2813, 120 h), the IC50 is > 10000 nM. Further, the outcome (in experiment [4]; in experiment [5]; in experiment [6]; in the experiment on CRL-2813) was inactive.

`N#Cc1cccc(NC(=O)NC2CCC(Oc3ccc(C(F)(F)F)cc3)CC2)c1` (configuration not stated): the fold change (FC) in experiment [1] turned out to be 1.9; in experiment [2], 6.1. Further, the IC50 in experiment [3] (Homo sapiens, CRL2813, 120 h) came to 1600 nM.

Turning to `N#Cc1ccc(NC(=O)NC2CCC(Oc3ccc(C(F)(F)F)cc3)CC2)c(F)c1` (configuration not stated), the fold change (FC) in experiment [1] was determined as 2.4; in experiment [2] it was 6.2. Further, the IC50 in experiment [3] (Homo sapiens, CRL2813, 120 h) is 1400 nM.

For `O=C(Nc1cccc(F)c1F)NC1CCC(Oc2ccc(C(F)(F)F)cc2)CC1` (configuration not stated), the fold change (FC) in experiment [1] came to 4.7; in experiment [2] it was 9.9. Further, the IC50 in experiment [3] (Homo sapiens, CRL2813, 120 h) came out at 1600 nM. The result in experiment [4] (filed as activator), in experiment [5] (filed as activator) and in experiment [6] (filed as activator) was Active. In addition, the result in the experiment on CRL-2813 was inactive.

Regarding `N#Cc1cccc(NC(=O)NC2CC(Oc3ccc(C(F)(F)F)cc3)C2)c1` (stereo in doubt; trans) [listing 1 of 2 here], in experiment [3] (crl-2813), the concentration for half-maximal inhibition (IC50) amounted to 4900 nM.

As for `N#Cc1cc(F)cc(NC(=O)N[C@H]2CC[C@H](Oc3ccc(C(F)(F)F)cc3)C2)c1`, the results for the fold change (FC) in experiment [1] and in experiment [2] were 2.4 and 8, respectively. Also, in experiment [3] (Homo sapiens, CRL2813, 120 h), the 50% inhibitory concentration (IC50) turned out to be 1900 nM.

For `N#Cc1cc(F)cc(NC(=O)NC2CCC(Oc3ccc(C(F)(F)F)cc3)CC2)c1` (configuration not stated), the fold change (FC) in experiment [1] was 4.6; in experiment [2] it was 9.3. Besides, in experiment [3] (Homo sapiens, CRL2813, 120 h), the IC50 was determined as 630 nM. The outcome in experiment [4] (filed as activator), in experiment [5] (filed as activator) and in experiment [6] (filed as activator) was Active. The outcome in the experiment with CRL-2813 and with MCF7 was inactive.

As for `N#Cc1cccc(NC(=O)NC2CC(Oc3ccc(C(F)(F)F)cc3)C2)c1` (stereo in doubt; trans) [listing 2 of 2 here], the fold change (FC) in experiment [1] was found to be 1.6; in experiment [2], 3.5.

On to `Cc1ccc(F)cc1NC(=O)N[C@H]1CC[C@H](Oc2ccc(C(F)(F)F)cc2)C1`, for which the fold change (FC) in experiment [1] stood at 1.4; in experiment [2], 1.3. The IC50 in experiment [3] (Homo sapiens, CRL2813, 120 h) was determined as 8000 nM.

For `N#Cc1ccc(NC(=O)NC2CCC(Oc3ccc(C(F)(F)F)cc3)CC2)cc1F` (trans isomer), the figures for the fold change (FC) in experiment [1] and in experiment [2] were 5.5 and 10.4, respectively. Besides, the IC50 in experiment [3] (Homo sapiens, CRL2813, 120 h) came to 460 nM. For the same compound, the result in experiment [4] (filed as activator), in experiment [5] (filed as activator) and in experiment [6] (filed as activator) was Active. The result in the experiment with CRL-2813 and with MCF7 was inactive.

For the compound `N#Cc1cc(NC(=O)NC2CC(Oc3ccc(C(F)(F)F)cc3)C2)cc(C(F)(F)F)c1` (trans isomer) [listing 1 of 2 here], the IC50 in experiment [3] (Homo sapiens, CRL2813, 120 h) turned out to be 900 nM.

With `O=C(Nc1cccc(F)c1F)NC1CC(Oc2ccc(C(F)(F)F)cc2)C1` (trans isomer), the results for the fold change (FC) in experiment [1] and in experiment [2] were 0.8 and 6.2, respectively. Besides, the IC50 in experiment [3] (Homo sapiens, CRL2813, 120 h) was 2300 nM.

Consider `O=C(Nc1cccc(C(F)(F)F)c1)N[C@H]1CC[C@H](Oc2ccc(C(F)(F)F)cc2)C1`, for which the fold change (FC) is 1.2 in experiment [1] and 7 in experiment [2]. Besides, in experiment [3] (Homo sapiens, CRL2813, 120 h), the IC50 came out at 2500 nM.

For the compound `N#Cc1cc(NC(=O)NC2CC(Oc3ccc(C(F)(F)F)cc3)C2)cc(C(F)(F)F)c1` (cis isomer), the results for the fold change (FC) in experiment [1] and in experiment [2] were 4.3 and 8.4, respectively.

As to `N#Cc1cccc(NC(=O)NC2CC(Oc3ccc(C(F)(F)F)cc3)C2)c1` (stereo in doubt; cis) [listing 1 of 2 here], the IC50 in experiment [3] (crl-2813) was > 10000 nM.

As for `O=C(Nc1cccc(C(F)(F)F)c1)NC1CC(Oc2ccc(C(F)(F)F)cc2)C1` (trans isomer) [listing 2 of 2 here], the figures for the fold change (FC) in experiment [1] and in experiment [2] were 2.4 and 6.5, respectively.

As to `N#Cc1cc(F)cc(NC(=O)NC2CC(Oc3ccc(C(F)(F)F)cc3)C2)c1` (trans isomer), the fold change (FC) in experiment [1] came out at 2; in experiment [2], 5.3. Moreover, the IC50 in experiment [3] (Homo sapiens, CRL2813, 120 h) is 2800 nM.

With `O=C(Nc1cccc(C(F)(F)F)c1)NC1CC(Oc2ccc(C(F)(F)F)cc2)C1` (cis isomer) [listing 2 of 2 here], the IC50 in experiment [3] (crl-2813) came to 2600 nM.

On to `N#Cc1cccc(NC(=O)NC2CC(Oc3ccc(C(F)(F)F)cc3)C2)c1` (stereo in doubt; cis) [listing 2 of 2 here], for which the fold change (FC) amounted to 1.1 in experiment [1] and 0.9 in experiment [2].

Turning to `O=C(Nc1ccc(F)c(F)c1)NC1CC(Oc2ccc(C(F)(F)F)cc2)C1` (trans isomer), the fold change (FC) in experiment [1] was found to be 2.2; in experiment [2], 4.5. In addition, the IC50 in experiment [3] (Homo sapiens, CRL2813, 120 h) amounted to 5500 nM.

For the compound `O=C(Nc1ccc(F)c(F)c1)NC1CCC(Oc2ccc(C(F)(F)F)cc2)CC1` (trans isomer), the fold change (FC) in experiment [1] turned out to be 2.9; in experiment [2], 5.6. Further, the IC50 in experiment [3] (Homo sapiens, CRL2813, 120 h) came to 1300 nM.

In the case of `Cc1ccc(F)cc1NC(=O)NC1CC(Oc2ccc(C(F)(F)F)cc2)C1` (configuration not stated), the fold change (FC) in experiment [1] came to 0.7; in experiment [2], 1.4. Also, the IC50 in experiment [3] (Homo sapiens, CRL2813, 120 h) was > 10000 nM.

As for `N#Cc1cc(NC(=O)NC2CCC(Oc3ccc(C(F)(F)F)cc3)CC2)cc(C(F)(F)F)c1` (configuration not stated), the fold change (FC) was 5.7 in experiment [1] and 13.8 in experiment [2]. In addition, the IC50 in experiment [3] (Homo sapiens, CRL2813, 120 h) was 350 nM. Also, the outcome in experiment [4] (filed as activator), in experiment [5] (filed as activator) and in experiment [6] (filed as activator) was Active. The outcome in the experiment on CRL-2813 and in the experiment on MCF7 was inactive.

`O=C(Nc1ccc(F)c(F)c1)N[C@H]1CC[C@H](Oc2ccc(C(F)(F)F)cc2)C1`: the fold change (FC) in experiment [1] came to 0.9; in experiment [2] it was 3.5. Moreover, in experiment [3] (Homo sapiens, CRL2813, 120 h), the IC50 turned out to be 5200 nM.

Consider `Cc1ccc(F)cc1NC(=O)NC1CCC(Oc2ccc(C(F)(F)F)cc2)CC1` (configuration not stated), for which the figures for the fold change (FC) in experiment [1] and in experiment [2] were 1.8 and 1.5, respectively. For the same compound, the IC50 in experiment [3] (Homo sapiens, CRL2813, 120 h) is 5300 nM. The outcome in experiment [4] (filed as activator), in experiment [5] (filed as activator) and in experiment [6] (filed as activator) was Active. Besides, in the experiment on CRL-2813, the result was inactive.

Consider `N#Cc1cc(NC(=O)N[C@H]2CC[C@H](Oc3ccc(C(F)(F)F)cc3)C2)cc(C(F)(F)F)c1`, for which the fold change (FC) in experiment [1] came to 3.1; in experiment [2], 8.3. In addition, the IC50 in experiment [3] (Homo sapiens, CRL2813, 120 h) was 1200 nM.

Turning to `N#Cc1cc(NC(=O)NC2CC(Oc3ccc(C(F)(F)F)cc3)C2)cc(C(F)(F)F)c1` (trans isomer) [listing 2 of 2 here], the fold change (FC) in experiment [1] was 4.4; in experiment [2] it was 10. Besides, the outcome in experiment [4] (filed as activator), in experiment [5] (filed as activator) and in experiment [6] (filed as activator) was Active. The result in the experiment on CRL-2813 and in the experiment with MCF7 was inactive.
